Measurements taken from ChEMBL document CHEMBL1133370, “N-(sulfonamido)alkyl[tetrahydro-1H-benzo[e]indol-2-yl]amines: potent antagonists of human neuropeptide Y Y5 receptor” (Bioorg Med Chem Lett, 2000).

Molecular target: T1, Neuropeptide Y receptor type 5 (Homo sapiens, UniProt Q15761)
T1 sequence (Q15761 whole entry): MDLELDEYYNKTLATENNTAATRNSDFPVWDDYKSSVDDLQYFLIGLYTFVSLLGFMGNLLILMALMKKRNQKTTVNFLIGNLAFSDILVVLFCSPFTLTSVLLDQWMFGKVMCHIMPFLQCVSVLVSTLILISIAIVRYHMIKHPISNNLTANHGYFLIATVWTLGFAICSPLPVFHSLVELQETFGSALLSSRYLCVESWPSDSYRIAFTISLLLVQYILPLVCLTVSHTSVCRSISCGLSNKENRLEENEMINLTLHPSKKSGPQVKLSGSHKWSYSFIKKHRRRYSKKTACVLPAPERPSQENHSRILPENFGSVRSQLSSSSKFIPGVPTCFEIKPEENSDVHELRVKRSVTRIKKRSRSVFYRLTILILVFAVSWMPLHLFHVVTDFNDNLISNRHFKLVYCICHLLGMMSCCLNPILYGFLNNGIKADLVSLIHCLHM
Assay: Binding affinity for human Neuropeptide Y receptor type 5 in HEK293 cells
Format: cell-based
How it was run: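 Membranes from HEK293 cells stably transfected with human NPY5 cDNA, prepared in 20 mM HEPES buffer with NaCl, 0.22 mM KH2PO4, 1.3 mM CaCl2, 0.8 mM MgSO4, pH 7.4. Centrifuged, washed, membrane radioactivity gamma-counted. Non-specific binding with 300 nM NPY. IC50 is 50% inhibition of specific binding, averaged over ≥2 experiments.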

IC50 [nM]	SMILES
39	O=S(=O)(NC[C@H]1CC[C@H](CNC2=NC3CCc4ccccc4C3C2)CC1)c1ccccc1 (stereo partly drawn)
202	N[C@@H](CCCCNS(=O)(=O)c1ccccc1F)C(=O)NC1=NC2CCc3cc(F)ccc3C2C1 (stereo partly drawn)
54	O=S(=O)(NC[C@H]1CC[C@H](CNC2=NC3CCc4cc(Cl)ccc4C3C2)CC1)c1ccccc1 (stereo partly drawn)
9	O=C(NC1=NC2CCc3cc(O)ccc3C2C1)[C@H]1CC[C@H](CNS(=O)(=O)c2ccccc2)CC1 (stereo partly drawn)
91	COc1ccc2c(c1)CCC1N=C(NC(=O)[C@H]3CC[C@H](CNS(=O)(=O)c4ccccc4)CC3)CC21 (stereo partly drawn)
111	O=C(NC1=NC2CCc3cc(Cl)ccc3C2C1)[C@H]1CC[C@H](CNS(=O)(=O)c2ccccc2)CC1 (stereo partly drawn)
121	COc1ccc2c(c1)CCC1N=C(NC(=O)[C@H]3CC[C@H](CNS(=O)(=O)c4ccccc4F)CC3)CC21 (stereo partly drawn)
> 1000	COc1ccc2c(c1)CCC1N=C(NC(C)=O)CC21 (stereo not drawn)
60	O=C(NC1=NC2CCc3ccccc3C2C1)[C@H]1CC[C@H](CNS(=O)(=O)c2ccccc2)CC1 (stereo partly drawn)
35	COc1ccc2c(c1)CCC1N=C(NC[C@H]3CC[C@H](CNS(=O)(=O)c4ccccc4F)CC3)CC21 (stereo partly drawn)
57	COc1ccc2c(c1)CCC1N=C(NC[C@H]3CC[C@H](CNS(=O)(=O)c4ccccc4)CC3)CC21 (stereo partly drawn)
~1000	COc1ccc2c(c1)CCC(NCCc1ccc(OC)c(OC)c1)C2Cc1ccccc1 (stereo not drawn)
1	O=S(=O)(NC[C@H]1CC[C@H](CNC2=NC3CCc4cc(O)ccc4C3C2)CC1)c1ccccc1 (stereo partly drawn)
